Key:
[1] = Activity at cytochrome P450 in rat liver microsomes treated with (S)-warfarin measured after 10 mins by LC-UV analysis; assay type: ADME
In short: (§1)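 Male Wistar rat hepatic microsomes, 8.0 mg protein in 4.0 mL 0.01 M TES-0.002 M MgCl2, pH 7.4. Enantiopure warfarin sodium 1.0 mg (3.0 × 10^-6 mol) with an NADPH-generating system (NADP 1.25 μmol, glucose 6-phosphate 62.1 μmol). Preincubated 1.0 min at 37 °C, started with G6P dehydrogenase 5.0 units, stopped after 10 min by filtration. Metabolites separated and quantified by LC against external standards.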

[2] = Activity at cytochrome P450 in rat liver microsomes treated with (R)-warfarin measured after 10 mins by LC-UV analysis; assay type: ADME; in short: as §1
[3] = Activity at cytochrome P450 in rat liver microsomes treated with (S)-warfarin measured for 10 mins by LC-UV analysis; assay type: ADME; in short: as §1
[4] = Activity at cytochrome P450 in rat liver microsomes treated with (R)-warfarin measured for 10 mins by LC-UV analysis; assay type: ADME; in short: as §1
[5] = Drug metabolism in rat liver microsomes assessed as cytochrome P450-mediated 4-hydroxy-3-(3-oxo-1-phenyl-1-butenyl)-2H-1-benzopyran-2-one metabolite formation at 3 umol measured under acidic conditions by LC-UV analysis in presence of NADPH; assay type: ADME
In short: (§2)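 Male Wistar rat liver microsomes, uninduced or phenobarbital-induced (100 mg/kg/day ip in saline for 3 days, harvested 24 h after the last dose). Per 4.0 mL of 0.01 M TES–0.002 M MgCl2, pH 7.4: (R)- or (S)-warfarin sodium 3.0 × 10^-6 mol, NADP 1.25 µmol, glucose 6-phosphate 62.1 µmol, 8.0 mg protein. Preincubated 1.0 min at 37 °C, started with yeast G6P dehydrogenase (5.0 units), stopped by filtration after 10 min. Products quantified by LC against external standards.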

[6] = Drug metabolism in phenobarbital-induced rat liver microsomes assessed as cytochrome P450-mediated 4-hydroxy-3-(3-oxo-1-phenyl-1-butenyl)-2H-1-benzopyran-2-one metabolite formation at 3 umol measured under acidic conditions by LC-UV analysis in presence of NADPH; assay type: ADME; in short: as §2
[7] = Drug metabolism in rat liver microsomes assessed as cytochrome P450-mediated 4-oxo-3-(3-oxo-1-phenylbut-1-enyl)-4H-chromen-2-olate metabolite formation at 3 umol measured under basic conditions by LC-UV analysis in presence of NADPH; assay type: ADME; in short: as §2
[8] = Drug metabolism in phenobarbital-induced rat liver microsomes assessed as cytochrome P450-mediated 4-oxo-3-(3-oxo-1-phenylbut-1-enyl)-4H-chromen-2-olate metabolite formation at 3 umol measured under basic conditions by LC-UV analysis in presence of NADPH; assay type: ADME; in short: as §2
[9] = Drug metabolism in rat liver microsomes assessed as cytochrome P450-mediated 4-hydroxy-3-(3-oxo-1-phenyl-1-butenyl)-2H-1-benzopyran-2-one metabolite formation by LC-UV analysis in presence of nitrogen; assay type: ADME
In short: (§3)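 Same NADPH-supported microsomal incubation (warfarin 3.0 × 10^-6 mol, 8.0 mg protein, 4.0 mL TES–MgCl2, pH 7.4). Flasks were sealed with a septum and equilibrated under the stated gas atmosphere for 15 min on ice, then incubated at 37 °C. Products quantified by LC.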

[10] = Drug metabolism in rat liver microsomes assessed as cytochrome P450-mediated 4-hydroxy-3-(3-oxo-1-phenyl-1-butenyl)-2H-1-benzopyran-2-one metabolite formation by LC-UV analysis in presence of carbon monoxide-oxygen mixture at ratio of 80:20; assay type: ADME; in short: as §3
[11] = Drug metabolism in rat liver microsomes assessed as cytochrome P450-mediated 4'-hydroxywarfarin metabolite formation by LC-UV analysis in presence of carbon monoxide-oxygen mixture at ratio of 80:20; assay type: ADME; in short: as §3
[12] = Drug metabolism in rat liver microsomes assessed as cytochrome P450-mediated 6-hydroxywarfarin metabolite formation by LC-UV analysis in presence of carbon monoxide-oxygen mixture at ratio of 80:20; assay type: ADME; in short: as §3
[13] = Drug metabolism in rat liver microsomes assessed as cytochrome P450-mediated 7-hydroxywarfarin metabolite formation by LC-UV analysis in presence of carbon monoxide-oxygen mixture at ratio of 80:20; assay type: ADME; in short: as §3
[14] = Drug metabolism in rat liver microsomes assessed as cytochrome P450-mediated 4-hydroxy-3-(3-oxo-1-phenyl-1-butenyl)-2H-1-benzopyran-2-one metabolite formation measured for 10 mins by LC-UV analysis; assay type: ADME
In short: (§4)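 Time course with (S)-warfarin in uninduced rat liver microsomes (cytochrome P-450 1.0 nmol/mg protein; protein 2 mg/mL) at 37 °C and pH 7.4. NADPH-supported TES–MgCl2 incubation, with products quantified by LC. Single determination from a pool of five rats.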

[15] = Drug metabolism in rat liver microsomes assessed as cytochrome P450-mediated 4'-hydroxywarfarin metabolite formation measured for 10 mins by LC-UV analysis; assay type: ADME; in short: as §4
[16] = Drug metabolism in rat liver microsomes assessed as cytochrome P450-mediated 6-hydroxywarfarin metabolite formation measured for 10 mins by LC-UV analysis; assay type: ADME; in short: as §4
[17] = Drug metabolism in rat liver microsomes assessed as cytochrome P450-mediated 7-hydroxywarfarin metabolite formation measured for 10 mins by LC-UV analysis; assay type: ADME; in short: as §4
[18] = Drug metabolism in rat liver microsomes assessed as cytochrome P450-mediated 4-hydroxy-3-(3-oxo-1-phenyl-1-butenyl)-2H-1-benzopyran-2-one metabolite formation measured after 10 mins by LC-UV analysis; assay type: ADME; in short: as §4
[19] = Drug metabolism in rat liver microsomes assessed as cytochrome P450-mediated 4'-hydroxywarfarin metabolite formation measured after 10 mins by LC-UV analysis; assay type: ADME; in short: as §4
[20] = Drug metabolism in rat liver microsomes assessed as cytochrome P450-mediated 6-hydroxywarfarin metabolite formation measured after 10 mins by LC-UV analysis; assay type: ADME; in short: as §4
[21] = Drug metabolism in rat liver microsomes assessed as cytochrome P450-mediated 7-hydroxywarfarin metabolite formation measured after 10 mins by LC-UV analysis; assay type: ADME; in short: as §4
[22] = Drug metabolism in PCN-induced rat liver microsomes assessed as cytochrome P450-mediated 4-hydroxy-3-(3-oxo-1-phenyl-1-butenyl)-2H-1-benzopyran-2-one metabolite formation at 0.15 mmol measured per nmol of CYP450 by LC-UV analysis

Measured: Drug metabolism

CC(=O)CC(c1ccc(O)cc1)c1c(O)oc2ccccc2c1=O (configuration not stated)
metabolite_detected: [1] | [2] | [3] | [4]

CC(=O)C[C@@H](c1ccccc1)c1c(O)c2ccccc2oc1=O
0.19 nmol/min: [22]
metabolite_detected: [5] | [6] | [7] | [8] | [10] | [11] | [12] | [13] | [14] | [15] | [16] | [17] | [19] | [20] | [21]
metabolite_notdetected: [9] | [18]

Source: ChEMBL document CHEMBL3244411, “A new warfarin metabolite: structure and function” (J Med Chem, 1978)
